# According to ChEMBL document CHEMBL4130549, “Synthesis and bioactivities study of new antibacterial peptide mimics: The dialkyl cationic amphiphiles” (Eur J Med Chem, 2018):
# Activity calls are given as the source filed them. No cut-off for these calls is given here.
# How the values were obtained:
# [1] = test system: Staphylococcus aureus; experiment: Antibiofilm activity against Staphylococcus aureus ATCC 29213 assessed as bacterial cell viability in biofilm at 2 ug/ml after 24 hrs (reference value: 21.9 log10CFU/ml); assay type: functional
# Method in brief: (§1)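 Mid-log cells at ~10⁵ CFU/mL grown stationary in 96-well plates (S. aureus in MHB for 24 h; E. coli in M9 with 0.02% casamino acids and 0.5% glycerol for 72 h). After washing, biofilms exposed 24 h at 37 °C to 2-128 µg/mL; detached with trypsin-EDTA, serially plated, viability given as log10 CFU/well against an untreated control.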
# [2] = Selectivity index, ratio of HC50 for sheep RBC to MIC for Staphylococcus aureus ATCC 29213; assay type: toxicity; conditions: sheep red blood cells (erythrocytes), read-out: Selectivity Index
# Method in brief: (§2)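 HC50 from sheep RBC lysis: 5% RBC suspension exposed 1 h at 37 °C to a 5120–10 µg/mL series, with A540 of supernatant scaled to 0.1% Triton X-100. MIC by CLSI broth microdilution in cation-adjusted MHB, ~10^6 CFU/mL, 256–0.5 µg/mL, 37 °C for 16–20 h, duplicates with at least two repeats.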
# [3] = Selectivity index, ratio of HC50 for sheep RBC to MIC for Escherichia coli ATCC 25922; assay type: toxicity; conditions: sheep red blood cells (erythrocytes), read-out: Selectivity Index; method in brief: as §2
# [4] = test system: Staphylococcus aureus; experiment: Bactericidal activity against Staphylococcus aureus ATCC 29213 assessed as time required to kill early exponential phase at 8 ug/ml by time kill assay; assay type: functional
# Method in brief: (§3)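 Overnight culture diluted 1:10,000 in MHB and shaken at 37 °C, 225 rpm, for 2 h (early exponential) or 5 h (late exponential), then exposed to compound at 6× and 8× MIC in tubes at 37 °C, 225 rpm. Samples (100 µL) taken at intervals, pelleted, resuspended in PBS, and ten-fold dilutions plated on MHA overnight at 37 °C for CFU/mL. Biological replicates.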
# [5] = test system: Staphylococcus aureus; experiment: Bactericidal activity against Staphylococcus aureus ATCC 29213 assessed as time required to kill late exponential phase at 6 to 8 ug/ml by time kill assay; assay type: functional; method in brief: as §3
# [6] = test system: Escherichia coli; experiment: Bactericidal activity against Escherichia coli ATCC 25922 assessed as time required to kill early exponential phase at 12 to 16 ug/ml by time kill assay; assay type: functional
# [7] = test system: Escherichia coli; experiment: Bactericidal activity against Escherichia coli ATCC 25922 assessed as time required to kill late exponential phase at 12 to 16 ug/ml by time kill assay; assay type: functional
# [8] = test system: Staphylococcus aureus; experiment: Antibiofilm activity against Staphylococcus aureus ATCC 29213 assessed as bacterial cell viability in biofilm at 8 ug/ml after 24 hrs (reference value: 21.9 log10CFU/ml); assay type: functional; method in brief: as §1
# [9] = test system: Staphylococcus aureus; experiment: Antibiofilm activity against Staphylococcus aureus ATCC 29213 assessed as bacterial cell viability in biofilm at 16 ug/ml after 24 hrs (reference value: 21.9 log10CFU/ml); assay type: functional; method in brief: as §1
# [10] = test system: Staphylococcus aureus; experiment: Antibiofilm activity against Staphylococcus aureus ATCC 29213 assessed as bacterial cell viability in biofilm at 32 ug/ml after 24 hrs (reference value: 21.9 log10CFU/ml); assay type: functional; method in brief: as §1
# [11] = test system: Staphylococcus aureus; experiment: Antibiofilm activity against Staphylococcus aureus ATCC 29213 assessed as bacterial cell viability in biofilm at 128 ug/ml after 24 hrs (reference value: 21.9 log10CFU/ml); assay type: functional; method in brief: as §1
# [12] = test system: Escherichia coli; experiment: Antibiofilm activity against Escherichia coli ATCC 25922 assessed as bacterial cell viability in biofilm at 2 ug/ml after 24 hrs (reference value: 25.9 log10CFU/ml); assay type: functional; method in brief: as §1
# [13] = test system: Escherichia coli; experiment: Antibiofilm activity against Escherichia coli ATCC 25922 assessed as bacterial cell viability in biofilm at 4 ug/ml after 24 hrs (reference value: 25.9 log10CFU/ml); assay type: functional; method in brief: as §1
# [14] = test system: Escherichia coli; experiment: Antibiofilm activity against Escherichia coli ATCC 25922 assessed as bacterial cell viability in biofilm at 8 ug/ml after 24 hrs (reference value: 25.9 log10CFU/ml); assay type: functional; method in brief: as §1
# [15] = test system: Escherichia coli; experiment: Antibiofilm activity against Escherichia coli ATCC 25922 assessed as bacterial cell viability in biofilm at 32 ug/ml after 24 hrs (reference value: 25.9 log10CFU/ml); assay type: functional; method in brief: as §1
# [16] = test system: Escherichia coli; experiment: Antibiofilm activity against Escherichia coli ATCC 25922 at 8 to 128 ug/ml after 72 hrs by crystal violet staining based assay; assay type: functional, organism-based
# Method in brief: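 Biofilms grown in 24-well plates for about 72 h at 37 °C, treated, stained with 1.0% crystal violet, rinsed, dried, dye taken up in 95% ethanol for 1 h at room temperature, then photographed.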
# [17] = test system: Escherichia coli; experiment: Antibiofilm activity against Escherichia coli ATCC 25922 after 24 hrs by turbidity method; assay type: functional
# Method in brief: (§4)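 MBEC: biofilms grown 24 h at 37 °C from 1:1000-diluted exponential-phase culture; planktonic cells removed, twofold dilutions in fresh medium added for 24 h at 37 °C, then fresh medium alone for 24 h recovery. MBEC is the lowest concentration with no visible turbidity.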
# [18] = test system: Staphylococcus aureus; experiment: Antibiofilm activity against Staphylococcus aureus ATCC 29213 after 24 hrs by turbidity method; assay type: functional; method in brief: as §4
# [19] = test system: Escherichia coli; experiment: Antibiofilm activity against Escherichia coli ATCC 25922 after 24 hrs by crystal violet staining method; assay type: functional
# Method in brief: (§5)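 MBIC: twofold dilutions in MHB inoculated with 1:1000-diluted exponential-phase culture (10⁸ CFU/mL), 24 h at 37 °C. Wells rinsed, stained 10 min with 0.1% crystal violet, dye dissolved in ethanol, OD540 read; MBIC80 taken from dose–response versus untreated wells.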
# [20] = test system: Staphylococcus aureus; experiment: Antibiofilm activity against Staphylococcus aureus ATCC 29213 after 24 hrs by crystal violet staining method; assay type: functional; method in brief: as §5
# [21] = test system: Escherichia coli; experiment: Ratio of MBEC to MIC for Escherichia coli ATCC 25922 after 24 hrs; assay type: functional
# Method in brief: (§6)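 For MBEC, biofilms grown 24 h at 37 °C from a 1:1000 dilution of exponential-phase culture, washed, exposed 24 h to two-fold compound dilutions in fresh medium, then recovered 24 h in medium alone; MBEC is the lowest concentration with no turbidity. MIC by CLSI broth microdilution in cation-adjusted MHB, ~10^6 CFU/mL inoculum, 37 °C, 16–20 h.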
# [22] = test system: Staphylococcus aureus; experiment: Ratio of MBEC to MIC for Staphylococcus aureus ATCC 29213; assay type: functional; method in brief: as §6
# [23] = test system: Staphylococcus aureus; experiment: Antibacterial activity against Staphylococcus aureus ATCC 29213 after 20 serial passages measured after 16 to 20 hrs by broth microdilution method; assay type: functional, organism-based
# Method in brief: (§7)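 Sub-MIC serial passaging: after an initial broth microdilution MIC, cells grown at MIC/2 were transferred into a new MIC assay after each 24 h incubation, for 20 passages. MIC was plotted against days to follow resistance development. Passaging controls were norfloxacin for S. aureus and colistin for E. coli.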
# [24] = test system: Escherichia coli; experiment: Antibacterial activity against Escherichia coli ATCC 25922 after 20 serial passages measured after 16 to 20 hrs by broth microdilution method; assay type: functional, organism-based; method in brief: as §7
structure (smiles),measurement,setting,value
CCCCCCCCCN(CCCCCCCCC)C(=O)[C@@H](N)CCCCN.Cl.Cl,Activity,[1],19.9 log10CFU
same,selectivity ratio,[2],133
same,selectivity ratio,[3],66.5
same,Time,[4],0.5 h
same,Time,[5],6 h
same,Time,[6],0.5 h
same,Time,[7],1 h
same,Activity,[8],11.9 log10CFU
same,Activity,[9],11.5 log10CFU
same,Activity,[10],9.9 log10CFU
same,Activity,[11],7.6 log10CFU
same,Activity,[12],24.7 log10CFU
same,Activity,[13],23.9 log10CFU
same,Activity,[14],8.4 log10CFU
same,Activity,[15],2.1 log10CFU
same,Activity,[16],Active
same,MBEC,[17],128 µg/mL
same,MBEC,[18],64 µg/mL
same,MBIC80,[19],53.9 µg/mL
same,MBIC90,[19],73.6 µg/mL
same,MBIC80,[20],18 µg/mL
same,MBIC90,[20],26.9 µg/mL
same,Ratio,[21],64
same,Ratio,[22],64
same,Activity,[23],Active
same,Activity,[24],Active
